Screening results as filed in PubChem.
This excerpt belongs to a sample that is enriched for hits.
T cruzi HTS: inhibitors of intracellular Trypanosoma cruzi, primary screen, cell-based, plate reader, single point, set 2 | intracellular Trypanosoma cruzi in host cells | AID 651903, 2012 | activity score (inhibition), % at 5.01 µM | 22,000 compounds, 4.9% hits; in the data active means activity score above about 55%;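 further: parasites and compound incubated about four days before reading; 0% = median of neutral control wells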
YB-1 expr inh: inhibitors of YB-1 gene expression, primary screen, cell-based, fluorescence. U2OS, qRT-PCR YB-1 vs CDIP delta delta Cp, 16 h; active compounds read high; zero = DMSO, each unit about twofold. delta delta Cp (YB-1 minus CDIP) (test concentration not listed). 30,000 compounds, 0.37% hits. AID 434959, 2010;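 active means delta delta Cp rounded down to an integer at or above 3, about 3 SD of DMSO wells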;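 further: higher means less YB-1 transcript or more CDIP transcript relative to DMSO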
INS-1E ATP HTS: protection of INS-1E cells from cytokine death, primary screen, ATP luminescence, single point | protection from cytokine-induced ATP loss, % at 10 µM | AID 488910, 2010 | INS-1E cytokine-induced death, 48 h; normalised: neutral wells 0, positive control 100 | 20,000 compounds, 0.1% hits;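 active means mean replicate protection from cytokine-induced ATP loss at least 50% and at least 75% of replicates each reaching 50%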
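Assay system: INS-1E rat insulinoma cells. Amount: 8000 cells per well. Medium: phenol-red-free RPMI with 5% fetal bovine serum. Reagent: IL-1β, TNF-α and IFN-γ cytokine mix. Doses: one compound concentration, pin transfer. Schedule: 48 h co-treatment, 10 min post-lysis read. Detection: CellTiter-Glo luminescence measuring cellular ATP.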
Starred values were filed as active, the others as inactive; ? = inconclusive; · = not tested or not shown.

SMILES	T cruzi HTS	YB-1 expr inh	INS-1E ATP HTS
COc1ccc(S(=O)(=O)N(C)C[C@@H]2Oc3c(NC(=O)Nc4ccc(C(F)(F)F)cc4)cccc3C(=O)N([C@@H](C)CO)C[C@H]2C)cc1	2.1	-0.0744	-6.9
CSc1nnc(Cc2ccccc2)c(=O)[nH]1	·	0.0666	·
C[C@@H]1CN([C@@H](C)CO)C(=O)c2cccc(NC(=O)CCCCCC(=O)Nc3ccccc3N)c2O[C@@H]1CN(C)S(=O)(=O)c1ccc(Cl)cc1	56.5*	0.115	-17.6
COC(=O)CC1=CC(C)(CC(=O)OC)C(C#N)(C#N)C(N)=C1C#N (stereo unspecified)	·	-0.314	·
COc1ccc(S(=O)(=O)Nc2ccc3c(c2)C(=O)N([C@H](C)CO)C[C@H](C)[C@H](CN(C)Cc2ccc(Cl)c(Cl)c2)OCCCC[C@@H](C)O3)cc1	57.5*	-0.0576	-7.7
C[C@H](CO)N1C[C@H](C)[C@H](CN(C)Cc2ccc(C(=O)Nc3ccccc3N)cc2)Oc2ccc(NC(=O)Nc3ccc(C(F)(F)F)cc3)cc2C1=O	41.7	-0.0299	-6.3
COc1ccccc1COc1ccc2c3c(c(=O)oc2c1C)CCCCC3	·	0.0361	·
C[C@H](CO)N1C[C@H](C)[C@H](CN(C)C(=O)Nc2ccc(F)cc2)Oc2ncc(-c3cccc(C(F)(F)F)c3)cc2C1=O	50.8	0.0571	·
COc1ccc([C@H]2C=C(C(=O)NCc3ccccc3)O[C@@H](OCc3ccc(CO)cc3)C2)cc1	·	3.3*	·
CN(C)c1oc(-c2ccc(Cl)cc2)nc1C#N	·	-0.362	·
C[C@@H]1CN([C@@H](C)CO)C(=O)Cc2cc(NC(=O)Nc3ccccc3)ccc2O[C@@H]1CN(C)Cc1ccc(C(F)(F)F)cc1	?	0.257	-4.2
C[C@@H]1CN([C@H](C)CO)C(=O)c2cccc(NC(=O)c3ccc(-c4nccs4)cc3)c2O[C@H]1CN(C)Cc1ccc2c(c1)OCO2	45.2	0.268	-4.1
C[C@H](CO)N1C[C@H](C)[C@H](CN(C)Cc2ccc3c(c2)OCO3)Oc2c(NC(=O)c3ccncc3)cccc2C1=O	63.6*	-0.103	-0.7
CCOC(=O)C1=NNCC1C(=O)OCC (stereo unspecified)	·	-0.176	·
C[C@@H]1CN([C@H](C)CO)C(=O)c2cccc(NC(=O)Nc3ccc(C(F)(F)F)cc3)c2O[C@@H]1CN(C)CC1CCCCC1	14.3	0.00853	-28.6
c1ccc(C2OCC3OC(c4ccccc4)OC3CO2)cc1 (stereo unspecified)	·	-1.01	·
C[C@@H]1CN([C@@H](C)CO)C(=O)c2cccc(NC(=O)Nc3ccc4c(c3)OCO4)c2O[C@@H]1CN(C)C(=O)Nc1ccc(C(F)(F)F)cc1	-27.9	-0.00905	3.5
C[C@@H]1CCCCO[C@@H](CN(C)CC2CCCCC2)[C@@H](C)CN([C@H](C)CO)C(=O)c2cc(NC(=O)Nc3cccc4ccccc34)ccc2O1	66.7*	-0.327	-31.8
C[C@H](CO)N1C[C@H](C)[C@@H](CN(C)Cc2ccc(-c3ccccc3)cc2)Oc2ccc(NS(=O)(=O)c3ccccc3)cc2C1=O	41.5*	-0.123	·
Cc1ccc(S(=O)(=O)N(C)C[C@H]2Oc3c(NC(=O)Nc4cccc5ccccc45)cccc3C(=O)N([C@H](C)CO)C[C@H]2C)cc1	38.6	-0.041	10.2
CCCCCC(=O)Cc1cc(O)c(O)c2c1C(=O)Oc1cc(O)c(C(=O)O)c(CCCCC)c1O2	·	0.553	·
O=C(CCCCC(=O)N/N=C/c1ccc(C(=O)O)cc1)NO	-12.4	-0.345	9.1
N#CC1=C(N)Nc2c(c(=O)oc3ccccc23)C1c1ccc(Br)cc1 (stereo unspecified)	·	-0.4	·
C[C@H](CO)N1C[C@H](C)[C@H](CN(C)C)Oc2ncc(C#Cc3ccccc3)cc2C1=O	78.5*	0.376	·
COc1ccccc1-c1cc(=O)c2ccccc2o1	·	-0.691	·
SMILES	T cruzi HTS	YB-1 expr inh	INS-1E ATP HTS
C[C@H](CO)N1C[C@H](C)[C@@H](CN(C)C(=O)Nc2ccc(C(F)(F)F)cc2)Oc2c(NC(=O)Nc3cccc4ccccc34)cccc2C1=O	51.8	0.222	-34.0
C[C@H](CO)N1C[C@H](C)[C@H](CN(C)Cc2ccc(C(=O)Nc3ccccc3N)cc2)Oc2ccc(NC(=O)Nc3ccc4c(c3)OCO4)cc2CC1=O	67.1*	-0.193	47.9
COc1cccc(C(=O)NC(NCC2CCCO2)(C(F)(F)F)C(F)(F)F)c1 (stereo unspecified)	·	2.69	·
C[C@H]1CN([C@@H](C)CO)C(=O)c2cccc(NC(=O)c3ccc(-c4nccs4)cc3)c2O[C@H]1CN(C)Cc1ccc(C(=O)Nc2ccccc2N)cc1	71.4*	-0.387	-15.4
C[C@@H]1CN([C@@H](C)CO)C(=O)c2cccc(NC(=O)c3ccc(-c4nccs4)cc3)c2O[C@H]1CN(C)CC1CCCCC1	64.0*	0.0879	-43.3
Cc1ccc(S(=O)(=O)N(C)C[C@@H]2Oc3c(NC(=O)Nc4ccc(C(F)(F)F)cc4)cccc3C(=O)N([C@@H](C)CO)C[C@@H]2C)cc1	-1.2	0.197	-25.7
COc1ccc(C#Cc2cnc3c(c2)C(=O)N([C@H](C)CO)C[C@H](C)[C@H](CN(C)Cc2cccc(C(F)(F)F)c2)O3)cc1OC	83.6*	-0.17	·
C[C@H]1CN([C@@H](C)CO)C(=O)Cc2cc(NC(=O)Nc3ccc(F)cc3)ccc2O[C@H]1CN(C)S(=O)(=O)c1cn(C)cn1	-1.8	8.08*	4.7
C[C@@H]1CN([C@H](C)CO)C(=O)c2cc(NC(=O)C3CC3)ccc2O[C@H]1CN(C)C(=O)NC1CCCCC1	-42.5	-0.0206	3.6
COc1cc(C(=O)OC[C@@]2(O)CO[C@H](OC3C(CO)OC(Oc4cc(OC)c(OC)c(OC)c4)C(O)C3O)[C@@H]2O)cc(OC)c1O (stereo partly specified)	·	0.0368	·
C=CS(=O)(=O)c1ccc(OC)c(N)c1	·	0.441	·
O=C(c1ccccc1)c1cc[n+](Cc2ccccn2)cc1	·	-1.04	·
C[C@@H]1CN([C@H](C)CO)C(=O)c2cccc(NS(=O)(=O)c3ccc(Cl)cc3)c2O[C@@H]1CN(C)C(=O)Nc1ccc(C(F)(F)F)cc1	2.5	-0.164	-33.1
O=S(=O)(c1ccc(Cl)c(Cl)c1)N1CCN(Cc2ccc(OCCO)cc2)CC1	·	-0.0612	·
CC(C)(C)c1ccc(N2C(=O)CCC2=O)cc1	·	-0.0569	·
C[C@@H]1CN([C@@H](C)CO)C(=O)Cc2cc(NS(=O)(=O)c3cccs3)ccc2O[C@@H]1CN(C)Cc1ccc(Oc2ccccc2)cc1	63.0*	0.318	-20.3
C[C@H](CO)N1C[C@H](C)[C@@H](CN(C)S(=O)(=O)c2cn(C)cn2)Oc2c(cccc2N(C)C)C1=O	58.9*	0.126	5.5
CCC1(CC)C(=O)N(CC(=O)OC)C(=O)N(C)C1=S	·	0.518	·
O=C(NC(NCc1ccccn1)(C(F)(F)F)C(F)(F)F)c1cccnc1	·	0.602	·
O=C(N/N=C/c1ccc(-c2cccc(Cl)c2)o1)c1ccccn1	85.2*	0.0669	12.7
